From ChEMBL document CHEMBL1148232, “Inhibitory activities against topoisomerase I and II by polyhydroxybenzoyl amide derivatives and their structure-activity relationship” (Bioorg Med Chem Lett, 2004)

Tests used:
HeLa [1] = assay: Concentration required to inhibit S phase and G2/M phase in HeLa cells; assay type: functional, cell-based; conditions: Homo sapiens
Outline: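 HeLa cells cultured with compound, then cell-cycle progression analysed by flow cytometry; read-out was the percentage of cells in the G0/G1, S and G2/M phases.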

HeLa [2] = assay: Growth inhibitory concentration of compound was determined against HeLa cells by alamar blue assay; assay type: functional; conditions: Homo sapiens
DNA topoisomerase 1 [3] = target: T1, DNA topoisomerase 1 (Homo sapiens, UniProt P11387); assay: Inhibitory concentration against relaxation activity of DNA topoisomerase I by detecting the conversion of supercoiled pBR322 DNA to its relaxed form
T1 sequence (P11387 whole entry): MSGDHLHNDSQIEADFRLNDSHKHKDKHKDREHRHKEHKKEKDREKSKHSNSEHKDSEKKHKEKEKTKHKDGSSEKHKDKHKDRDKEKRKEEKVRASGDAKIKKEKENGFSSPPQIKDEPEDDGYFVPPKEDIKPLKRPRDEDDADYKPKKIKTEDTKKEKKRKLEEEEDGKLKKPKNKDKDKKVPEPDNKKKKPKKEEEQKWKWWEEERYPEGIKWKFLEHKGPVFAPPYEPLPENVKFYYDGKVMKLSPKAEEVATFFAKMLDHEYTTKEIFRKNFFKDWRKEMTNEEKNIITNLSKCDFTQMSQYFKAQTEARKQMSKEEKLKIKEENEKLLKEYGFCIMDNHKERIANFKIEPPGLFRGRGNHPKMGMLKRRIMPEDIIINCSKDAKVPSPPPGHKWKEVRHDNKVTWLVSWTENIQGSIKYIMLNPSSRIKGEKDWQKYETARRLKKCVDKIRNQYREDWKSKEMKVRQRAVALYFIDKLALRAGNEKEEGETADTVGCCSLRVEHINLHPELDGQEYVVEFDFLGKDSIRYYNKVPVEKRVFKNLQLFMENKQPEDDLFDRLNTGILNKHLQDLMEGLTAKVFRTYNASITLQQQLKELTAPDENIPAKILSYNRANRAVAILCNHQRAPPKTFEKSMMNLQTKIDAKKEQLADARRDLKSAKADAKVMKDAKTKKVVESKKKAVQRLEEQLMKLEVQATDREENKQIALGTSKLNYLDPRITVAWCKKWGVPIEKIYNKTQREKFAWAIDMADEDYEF

DNA topoisomerase II [4] = target: T2, DNA topoisomerase II (Homo sapiens, UniProt P11388+Q02880); assay: Inhibitory concentration against relaxation activity of DNA topoisomerase II by detecting the conversion of supercoiled pBR322 DNA to its relaxed form; assay type: protein assay
DNA topoisomerase 1 [5] = target: T1, DNA topoisomerase 1; assay: Inhibition of relaxation activities of DNA topoisomerase I with respect to pBR322 DNA
Outline: (§1)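 Ki from Lineweaver–Burk plots: the rate of relaxation of supercoiled pBR322 DNA by the topoisomerase was measured across a range of DNA substrate concentrations, with and without inhibitor.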

DNA topoisomerase II [6] = target: T2, DNA topoisomerase II; assay: Inhibition of relaxation activities of DNA topoisomerase II with respect to pBR322 DNA; assay type: protein assay; outline: as §1

SMILES	IC50 (DNA topoisomerase 1 [3])	further results
COc1cc([C@@H]2c3cc4c(cc3[C@@H](O[C@@H]3O[C@@H]5CO[C@@H](C)O[C@H]5[C@H](O)[C@H]3O)[C@H]3COC(=O)[C@H]23)OCO4)cc(OC)c1O [ETOPOSIDE]	–	Concentration (HeLa [1]): 2 µM; GI50 (HeLa [2]): 40 µM
O=C(Nc1cccc(NC(=O)c2ccc(O)c(O)c2)c1)c1ccc(O)c(O)c1	10 µM	–
CC[C@@]1(O)C(=O)OCc2c1cc1n(c2=O)Cc2cc3ccccc3nc2-1 [CAMPTOTHECIN]	–	Concentration (HeLa [1]): 0.1 µM; GI50 (HeLa [2]): 0.6 µM
O=C(Nc1nc2ccccc2s1)c1ccc(O)c(O)c1	16.9 µM	–
O=C(Nc1ccc(NC(=O)c2ccc(O)cc2)cc1)c1ccc(O)cc1	> 100 µM	–
CC(=O)Oc1ccc(C(=O)Nc2cccc(NC(=O)c3ccc(OC(C)=O)c(OC(C)=O)c3)c2)cc1OC(C)=O	43.2 µM	–
CC(=O)Oc1cc(C(=O)Nc2ccc(NC(=O)c3cc(OC(C)=O)c(OC(C)=O)c(OC(C)=O)c3)cc2)cc(OC(C)=O)c1OC(C)=O	8.6 µM	–
CC(=O)Oc1ccc(C(=O)Nc2ccc(NC(=O)c3ccc(OC(C)=O)c(OC(C)=O)c3)cc2)cc1OC(C)=O	> 100 µM	–
CC(=O)Oc1ccc(C(=O)Nc2ccccc2NC(=O)c2ccc(OC(C)=O)c(OC(C)=O)c2)cc1OC(C)=O	88 µM	–
O=C(Nc1ccccc1)c1cc(O)c(O)c(O)c1	> 100 µM	–
CC(=O)Oc1ccc(C(=O)Nc2ccc(NC(=O)c3ccc(OC(C)=O)cc3)cc2)cc1	> 100 µM	–
O=C(Nc1ccc(NC(=O)c2ccc(O)c(O)c2)cc1)c1ccc(O)c(O)c1	2.6 µM	–
O=C(Nc1nc2ccccc2s1)c1ccc(O)cc1	> 100 µM	–
O=C(Nc1cccc(NC(=O)c2cc(O)c(O)c(O)c2)c1)c1cc(O)c(O)c(O)c1	1.6 µM	IC50 (DNA topoisomerase II [4]): 0.22 µM
O=C(Nc1ccccc1NC(=O)c1cc(O)c(O)c(O)c1)c1cc(O)c(O)c(O)c1	0.9 µM	IC50 (DNA topoisomerase II [4]): 0.09 µM; Ki (DNA topoisomerase 1 [5]): 0.4 µM; Ki (DNA topoisomerase II [6]): 0.0741 µM; GI50 (HeLa [2]): 30 µM
O=C(Nc1ccccc1NC(=O)c1ccc(O)cc1)c1ccc(O)cc1	> 100 µM	–
CC(=O)Oc1ccc(C(=O)Nc2ccccc2NC(=O)c2ccc(OC(C)=O)cc2)cc1	> 100 µM	–
CC(=O)Oc1ccc(C(=O)Nc2cccc(NC(=O)c3ccc(OC(C)=O)cc3)c2)cc1	> 100 µM	–
CC(=O)Oc1cc(C(=O)Nc2ccccc2NC(=O)c2cc(OC(C)=O)c(OC(C)=O)c(OC(C)=O)c2)cc(OC(C)=O)c1OC(C)=O	4.7 µM	–
O=C(Nc1nc2ccccc2s1)c1cc(O)c(O)c(O)c1	8.2 µM	–
O=C(Nc1ccccc1NC(=O)c1ccccc1)c1ccccc1	> 100 µM	–
O=C(Nc1cccc(NC(=O)c2ccc(O)cc2)c1)c1ccc(O)cc1	> 100 µM	–
O=C(Nc1ccc(NC(=O)c2cc(O)c(O)c(O)c2)cc1)c1cc(O)c(O)c(O)c1	1.4 µM	IC50 (DNA topoisomerase II [4]): 0.15 µM
CC(=O)Oc1cc(C(=O)Nc2cccc(NC(=O)c3cc(OC(C)=O)c(OC(C)=O)c(OC(C)=O)c3)c2)cc(OC(C)=O)c1OC(C)=O	11.2 µM	–
O=C(Nc1ccccc1NC(=O)c1ccc(O)c(O)c1)c1ccc(O)c(O)c1	6.4 µM	–
